Laboratory results reported in paper PMC7992179 (ACS Omega, 2021).
“And” between values parts separate entries of the source, which are not always exact repeats. Equal values may be shown once.

Columns and labels:
[1] = tested on: MCF-7 cell line; assay: MTT cytotoxicity assay in MCF-7 cells; type: cell-based, human; details: for % inhibition/stimulation: conc. 30 μM
Outline: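 MCF-7 cells grown in Eagle's MEM with 10% FBS, 1% penicillin/streptomycin, 0.1 mM non-essential amino acids, 10 μg/mL insulin and 1 mM sodium pyruvate at 37 °C, 5% CO2. Trypsin/EDTA-harvested cells were seeded at 6 × 10^4 cells/mL and incubated overnight. Test compound (1–30 μM, or a fixed 30 μM screen against doxorubicin) was applied for 48 h. MTT 0.5 mg/mL for 4 h, DMSO, A570; % inhibition and IC50.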

[2] = tested on: motor coordination on rotating rod; assay: Neurotoxicity / minimal motor impairment, rotating rod; type: in vivo; details: rod observed 5 min, mean ± SEM, 10 mice
Outline: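 White albino mice of either sex, 8–10 weeks, 25–35 g, were trained on a rotating rod (2.5 cm diameter, 25 cm high). After i.p. dosing (10, 30 or 50 mg/kg), motor coordination was scored over 5 min at 30 min and 4 h. Neurotoxicity meant failure to stay on the rod for 1 min. 10 mice per group; mean ± SEM.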

[3] = tested on: PTZ-induced convulsions; assay: PTZ-induced convulsions in mice; type: in vivo; details: for average duration of seizure / latency time / seizure score / mortality: 5 mg/kg i.p., PTZ 70 mg/kg i.p., n = 10; for average duration of seizure / latency time / seizure score: mean ± SEM; for protection against PTZ-induced convulsions: dose of 5 mg/kg; for enhancement of latency time of PTZ-induced seizures compared with the standard LTG drug: vs LTG
Outline: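 Overnight-fasted albino mice (n = 10 per group) received test compound at 5 mg/kg i.p., suspended in carboxymethylcellulose and sonicated. Controls were vehicle, PTZ alone and lamotrigine (dose-finding at 1–5 mg/kg). Clonic seizures were induced with PTZ 70 mg/kg i.p. Recorded: latency, convulsion duration, number of convulsions, protection, and a 0–6 seizure score (6 = death). Mean ± SEM; one-way ANOVA with Dunnett's test versus the PTZ group.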

| Compound | IC50 ± SD ([1]; MCF-7, 1–30 μM, 48 h, MTT) | % inhibition/stimulation ([1]; 48 h, MTT) [%] | time on Rod ([2]; dose 10 mg/kg i.p.) [s] | time on Rod ([2]; dose 30 mg/kg i.p.) [s] | time on Rod ([2]; dose 50 mg/kg i.p.) [s] | average duration of seizure [3] [s] | latency time [3] [s] | seizure score [3] [counts] | mortality [3] [counts] | protection against PTZ-induced convulsions [3] [%] | time on Rod ([2]; dose 50 mg/kg i.p., 50 mg/kg) | enhancement of latency time of PTZ-induced seizures compared with the standard LTG drug ([3]; 5 mg/kg) [%] | time on Rod ([2]; dose 10 mg/kg i.p., 10 mg/kg) [s] | time on Rod ([2]; dose 30 mg/kg i.p., 30 mg/kg) [s] | IC50 ([1]; read-out: IC50 ± SD, MCF-7, 1–30 μM, 48 h, MTT) [µM] | latency time ([3]; listed as LTG control) [s] | decrease in the time duration of convulsions as compared to PTZ (negative control) ([3]; 5 mg/kg, vs PTZ negative control) [%] | mice protected from clonic convulsions ([3]; LTG monotherapy 5 mg/kg) [%] | highest nonprotective dose in the PTZ model ([3]; monotherapy, doses 1-5 mg/kg tested against clonic convulsions) [mg/kg] | inhibition at 30 µM ([1]; Homo sapiens, MCF7, 48 h, read-out: % inhibition/stimulation) [%] |
| --- | --- | --- | --- | --- | --- | --- | --- | --- | --- | --- | --- | --- | --- | --- | --- | --- | --- | --- | --- | --- |
| (1E,2Z)-N-[6-(2,3-Dichlorophenyl)-5-{(E)-[(2E)-3-phenylprop-2-en-1-ylidene]amino}-1,2,4-triazin-3-yl]prop-2-en-1-imine Zinc Chloride Coordinate Complex [4a] | inactive | 0.00 | 66.7 ± 15.1 | 45.4 ± 10.3 | 30.6 ± 4.2 | 86.5 ± 5.0 | 145.0 ± 23.4 | 15.0 ± 4.9 | 0.0 |  |  |  |  |  |  |  |  |  |  |  |
| COc1cc(C=Nc2nc(/N=C/c3ccc(O)c(OC)c3)nnc2-c2cccc(Cl)c2Cl)ccc1O [3c, 4-{[(3-{(E)-[(4-Hydroxy-3-methoxyphenyl)methylidene]amino}-6-(2,3-dichlorophenyl)-1,2,4-triazin-5-yl)imino]methyl}-2-methoxyphenol] |  |  | 140.7 ± 92.4 | 126.4 ± 88.0 | 100.0 ± 82.3 |  |  |  |  |  |  |  |  |  |  |  |  |  |  |  |
| (1E,2Z)-N-[6-(2,3-Dichlorophenyl)-5-{(E)-[(2E)-3-phenylprop-2-en-1-ylidene]amino}-1,2,4-triazin-3-yl]prop-2-en-1-imine Silver Nitrate Coordinate Complex [6a] | inactive | 0.00 | 141.7 ± 102.5 | 120.0 ± 98.7 | 75.8 ± 20.3 | 105 ± 7.1 | 180.0 ± 75.9 | 11.0 ± 2.3 | 1 | 90 |  |  |  |  |  |  |  |  |  |  |
| 4-{[(3-{(E)-[(4-Hydroxy-3-methoxyphenyl)methylidene]amino}-6-(2,3-dichlorophenyl)-1,2,4-triazin-5-yl)imino]methyl}-2-methoxyphenol Dibutyl Tin Dichloride Coordinate Complex [7c] | inactive | 0.00 | 190.0 ± 74.6 | 167.4 ± 89.8 |  | 125 ± 15.3 | 160.0 ± 49.0 | 11.0 ± 1.6 | 0.0 |  | 140.5 ± 94.9 s and 140.5 ± 94.0 s |  |  |  |  |  |  |  |  |  |
| (1E,2Z)-N-[6-(2,3-Dichlorophenyl)-5-{(E)-[(2E)-3-phenylprop-2-en-1-ylidene]amino}-1,2,4-triazin-3-yl]prop-2-en-1-imine Copper Acetate Coordinate Complex [5a] | inactive | 0.00 | 76.7 ± 19.7 | 55.9 ± 12.9 | 40.9 ± 10.7 | 81.5 ± 2.1 | 170.0 ± 45.2 | 11.0 ± 1.9 | 0.0 |  |  |  |  |  |  |  |  |  |  |  |
| 2,2′-{[6-(2,3-Dichlorophenyl)-1,2,4-Triazine-3,5-Diyl]bis[azanylylidene(E)methanylylidene]}diphenol Zinc Chloride Coordinate Complex [4b] | inactive | 0.00 | 105.0 ± 98.5 | 80.6 ± 78.6 | 54.26 ± 42.3 | 81.5 ± 2.1 | 240.0 ± 10.3 | 10.0 ± 6.5 | 0.0 |  |  | 13 |  |  |  |  |  |  |  |  |
| 4-{[(3-{(E)-[(4-Hydroxy-3-methoxyphenyl)methylidene]amino}-6-(2,3-dichlorophenyl)-1,2,4-triazin-5-yl)imino]methyl}-2-methoxyphenol Zinc Chloride Coordinate Complex [4c] | inactive | 0.00 | 80.0 ± 75.3 | 50.6 ± 42.5 | 30.65 ± 25.7 | 81.5 ± 1.5 | 250.0 ± 10.3 | 14.0 ± 3.7 | 0.0 |  |  | 18 |  |  |  |  |  |  |  |  |
| 4-{[(3-{(E)-[(4-Hydroxy-3-methoxyphenyl)methylidene]amino}-6-(2,3-dichlorophenyl)-1,2,4-triazin-5-yl)imino]methyl}-2-methoxyphenol Copper Acetate Coordinate Complex [5c] | inactive | 0.00 | 121.7 ± 98.3 | 90.0 ± 85.6 | 75.64 ± 52.7 | 115 ± 10.0 | 230.0 ± 70.1 | 10.0 ± 2.6 | 0.0 |  |  | 8 |  |  |  |  |  |  |  |  |
| C1CCc2nnnn2CC1 [PTZ, pentylenetetrazole, reference compound] |  |  |  |  |  |  |  |  |  |  | 7.7 ± 2.4 s |  | 16.67 ± 8.165 | 10.46 ± 1.654 |  |  |  |  |  |  |
| (1E,2Z)-N-[6-(2,3-Dichlorophenyl)-5-{(E)-[(2E)-3-phenylprop-2-en-1-ylidene]amino}-1,2,4-triazin-3-yl]prop-2-en-1-imine Dibutyl Tin Dichloride Coordinate Complex of L1 [7a] | inactive | 0.00 | 155.0 ± 97.5 | 130.6 ± 92.4 | 100.4 ± 87.7 | 110 ± 14.1 | 220.0 ± 72.7 | 12.0 ± 1.2 | 0.0 |  |  | 4 |  |  |  |  |  |  |  |  |
| 2,2′-{[6-(2,3-Dichlorophenyl)-1,2,4-triazine-3,5-diyl]bis[azanylylidene(E)methanylylidene]}diphenol Silver Nitrate Coordinate Complex [6b] |  | 101.2 | 153.3 ± 92.7 | 146.3 ± 90.9 | 130.0 ± 91.7 | 95 ± 10.5 | 330.0 ± 67.8 | 12.0 ± 1.8 | 0.0 |  |  | 56 |  |  | 11.9 ± 0.27 |  |  |  |  |  |
| Oc1ccccc1/C=N/c1nnc(-c2cccc(Cl)c2Cl)c(/N=C/c2ccccc2O)n1 [3b, 2,2′-{[6-(2,3-Dichlorophenyl)-1,2,4-triazine-3,5-diyl]bis[azanylylidene(E)methanylylidene]}diphenol] |  |  | 110.8 ± 98.6 | 90.5 ± 82.3 | 65.97 ± 54.9 |  |  |  |  |  |  |  |  |  |  |  |  |  |  |  |
| Nc1nnc(-c2cccc(Cl)c2Cl)c(N)n1 [LTG, 3,5-diamino-6-(2,3-dichlorophenyl)-1,2,4-triazine, reference compound] |  |  | 290.0 ± 16.7 | 245.8 ± 15.4 | 200.7 ± 13.7 | 90 ± 3.5 | ~212 | 11.0 ± 2.3 | 0.0 |  |  |  |  |  |  | 211.7 ± 98.1 | 42 | 6 | 5 |  |
| 2,2′-{[6-(2,3-Dichlorophenyl)-1,2,4-triazine-3,5-diyl]bis[azanylylidene(E)methanylylidene]}diphenol Copper Acetate Coordinate Complex [5b] | inactive | 0.00 | 116.7 ± 94.3 | 100.0 ± 86.3 | 75.83 ± 54.3 | 97.5 ± 28.3 | 250.0 ± 88.3 | 11.0 ± 2.4 | 1 | 90 |  | 18 |  |  |  |  |  |  |  |  |
| COc1cccc2c1C(=O)c1c(O)c3c(c(O)c1C2=O)C[C@@](O)(C(=O)CO)C[C@@H]3O[C@H]1C[C@H](N)[C@H](O)[C@H](C)O1 [doxorubicin (DOX), doxorubicin, reference compound] |  |  |  |  |  |  |  |  |  |  |  |  |  |  |  |  |  |  |  | 101 |
